Test results reported in ChEMBL document CHEMBL2150863, “Synthesis pharmacological evaluation and docking studies of pyrimidine derivatives” (Eur J Med Chem, 2012).
Converted amounts (≈) assume the structure as drawn.

How the values were obtained:
Assay type in all cases: functional
Pseudomonas aeruginosa = experiment: Antibacterial activity against Pseudomonas aeruginosa MTCC 424 after 24 hrs by tube dilution method; details: MTCC 424, 24 h
Summary of the method: (§1)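 Tube dilution in Mueller-Hinton broth at pH 7.4. Two-fold serial dilutions from 1000 to 0.97 in 10% DMSO, with a DMSO-only inoculated control. Inoculum matched visually to a McFarland standard of about 1.5 × 10⁸ cells/mL. Incubation at 37 ± 1 °C for 24 h. MIC is the lowest concentration giving no growth; duplicate determinations, averaged.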

Aspergillus niger = experiment: Antifungal activity against Aspergillus niger MTCC 282 after 48 hrs by tube dilution method; details: MTCC 282, 48 h
Summary of the method: (§2)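 Tube dilution in Sabouraud dextrose broth at pH 7.4. Two-fold serial dilutions from 1000 to 0.97 in 10% DMSO, with a solvent control. Inoculum matched visually to a McFarland standard of about 1.5 × 10⁸ cells/mL. Incubation at 25 ± 1 °C for 48 h. MIC is the tube showing no fungal growth; duplicate determinations, averaged.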

Bacillus subtilis = experiment: Antibacterial activity against Bacillus subtilis MTCC 441 after 24 hrs by tube dilution method; details: MTCC 441, 24 h; summary of the method: as §1
Mus musculus = experiment: Analgesic activity in mouse assessed as inhibition of acetic-acid induced writhing at 10 mg/kg administered 15 mins prior to acetic acid-challenge measured for 15 mins relative to vehicle-treated control
Summary of the method: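 Mice, at least six per group. Test compounds given at 10 mg/kg; acetic acid solution given 15 min later. Writhing is scored as abdominal contractions, trunk twists and hind-limb extensions. Percent inhibition of pain = (1 − Vt/Vc) × 100, where Vt and Vc are mean writhing counts in the treated and control groups.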

Rattus norvegicus [1] = experiment: Antiinflammatory activity in rat assessed as inhibition of carrageenan-induced paw edema at 10 mg/kg, po administered 30 mins prior to carrageenan-challenge after 1 hr relative to vehicle-treated control
Summary of the method: (§3)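 Rats of 150–200 g, six per group. Oral dosing at 10 mg/kg as a suspension; controls receive 1% carboxymethylcellulose. After 30 min, 0.1 mL of 1% w/v carrageenan is injected into the left hind paw. Paw volume is measured by mercury displacement. Inhibition = (1 − Vt/Vc) × 100 from edema volumes; mean ± SEM.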

Candida albicans = experiment: Antifungal activity against Candida albicans MTCC 183 after 48 hrs by tube dilution method; details: MTCC 183, 48 h; summary of the method: as §2
Rattus norvegicus [2] = experiment: Antiinflammatory activity in rat assessed as inhibition of carrageenan-induced paw edema at 10 mg/kg, po administered 30 mins prior to carrageenan-challenge after 4 hrs relative to vehicle-treated control; summary of the method: as §3
Rattus norvegicus [3] = experiment: Antiinflammatory activity in rat assessed as inhibition of carrageenan-induced paw edema at 10 mg/kg, po administered 30 mins prior to carrageenan-challenge after 2 hrs relative to vehicle-treated control; summary of the method: as §3
Rattus norvegicus [4] = experiment: Antiinflammatory activity in rat assessed as inhibition of carrageenan-induced paw edema at 10 mg/kg, po administered 30 mins prior to carrageenan-challenge after 3 hrs relative to vehicle-treated control; summary of the method: as §3
Escherichia coli = experiment: Antibacterial activity against Escherichia coli MTCC 4351 after 24 hrs by tube dilution method; details: MTCC 4351, 24 h; summary of the method: as §1
Staphylococcus aureus = experiment: Antibacterial activity against Staphylococcus aureus MTCC 3160 after 24 hrs by tube dilution method; details: MTCC 3160, 24 h; summary of the method: as §1

SMILES | MIC (Pseudomonas aeruginosa) [µg/mL] | MIC (Aspergillus niger) [µg/mL] | MIC (Bacillus subtilis) [µg/mL] | inhibition in vivo at 10 mg/kg (Mus musculus) [%] | inhibition in vivo at 10 mg/kg (Rattus norvegicus [1]) [%] | MIC (Candida albicans) [µg/mL] | inhibition in vivo at 10 mg/kg (Rattus norvegicus [2]) [%] | inhibition in vivo at 10 mg/kg (Rattus norvegicus [3]) [%] | inhibition in vivo at 10 mg/kg (Rattus norvegicus [4]) [%] | MIC (Escherichia coli) [µg/mL] | MIC (Staphylococcus aureus) [µg/mL]
COc1ccc(C2CC(C3C(=O)c4ccccc4C3=O)=NC(=O)N2)cc1 (configuration not stated) | 250 (≈ 718 µM) | 250 (≈ 718 µM) | 125 (≈ 359 µM) | 31 | 22 | 250 (≈ 718 µM) | 10 | 21 | 22 | 250 (≈ 718 µM) | 500 (≈ 1440 µM)
O=C1N=C(C2C(=O)c3ccccc3C2=O)CC(c2ccccc2)N1 (configuration not stated) | 125 (≈ 393 µM) | 500 (≈ 1570 µM) | 250 (≈ 785 µM) | 31 | 20 | 500 (≈ 1570 µM) | 11 | 33 | 21 | 62.5 (≈ 196 µM) | 125 (≈ 393 µM)
O=C1N=C(C2C(=O)c3ccccc3C2=O)CC(c2cccc([N+](=O)[O-])c2)N1 (configuration not stated) | 250 (≈ 688 µM) | 125 (≈ 344 µM) | 250 (≈ 688 µM) | 36 | 27 | 500 (≈ 1380 µM) | 12 | 36 | 21 | 250 (≈ 688 µM) | 125 (≈ 344 µM)
OC(Cn1cncn1)(Cn1cncn1)c1ccc(F)cc1F [FLUCONAZOLE] | – | 7.8 (≈ 25.5 µM) | – | – | – | 7.8 (≈ 25.5 µM) | – | – | – | – | –
CN(C)c1ccc(C2CC(C3C(=O)c4ccccc4C3=O)=NC(=O)N2)cc1 (configuration not stated) | 62.5 (≈ 173 µM) | 500 (≈ 1380 µM) | 125 (≈ 346 µM) | 52 | 15 | 500 (≈ 1380 µM) | 16 | 29 | 20 | 125 (≈ 346 µM) | 125 (≈ 346 µM)
CC1(C)S[C@@H]2[C@H](NC(=O)[C@H](N)c3ccccc3)C(=O)N2[C@H]1C(=O)O [AMPICILLIN] | 3.9 (≈ 11.2 µM) | – | 3.9 (≈ 11.2 µM) | – | – | – | – | – | – | 3.9 (≈ 11.2 µM) | 3.9 (≈ 11.2 µM)
O=C1N=C(C2C(=O)c3ccccc3C2=O)CC(c2c[nH]c3ccccc23)N1 (configuration not stated) | 125 (≈ 350 µM) | 125 (≈ 350 µM) | 250 (≈ 700 µM) | 21 | 19 | 500 (≈ 1400 µM) | 12 | 21 | 12 | 250 (≈ 700 µM) | 250 (≈ 700 µM)
O=C1N=C(C2C(=O)c3ccccc3C2=O)CC(c2ccco2)N1 (configuration not stated) | 500 (≈ 1620 µM) | 62.5 (≈ 203 µM) | 31.2 (≈ 101 µM) | 25 | 18 | 62.5 (≈ 203 µM) | 7 | 25 | 20 | 31.2 (≈ 101 µM) | 62.5 (≈ 203 µM)
